Results: ChEMBL document CHEMBL1649286, “ACHN-490, a neoglycoside with potent in vitro activity against multidrug-resistant Klebsiella pneumoniae isolates” (2009)
≈ marks a conversion by molar mass, not a printed value.

Assays:
Assay type in all cases: functional
Klebsiella pneumoniae [1] = assay: Antimicrobial activity against beta lactamase KPC-producing Klebsiella pneumoniae isolates assessed as resistance isolates by microdilution method
Outline: (§1)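 Broth microdilution MICs following CLSI, in cation-adjusted Mueller-Hinton broth, using custom-made panels that include piperacillin-tazobactam. Tested against 102 multidrug-resistant clinical Klebsiella pneumoniae isolates, a subset of 25 of which produce KPC carbapenemase. Cephalosporin-clavulanate combinations use clavulanate at a constant 4 mg/liter. Susceptible and resistant categories are assigned by CLSI criteria.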

Klebsiella pneumoniae [2] = assay: Antimicrobial activity against beta lactamase KPC-producing Klebsiella pneumoniae isolates by microdilution method
Outline: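 Broth microdilution MICs following CLSI, in cation-adjusted Mueller-Hinton broth, using custom-made panels that include piperacillin-tazobactam. Cephalosporin-clavulanate combinations use clavulanate at a constant 4 mg/liter. Susceptible and resistant categories are assigned by CLSI criteria.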

Klebsiella pneumoniae [3] = assay: Antimicrobial activity against multidrug-resistant Klebsiella pneumoniae isolates assessed as susceptible isolates by microdilution method; outline: as §1
Klebsiella pneumoniae [4] = assay: Antimicrobial activity against multidrug-resistant Klebsiella pneumoniae isolates by microdilution method; outline: as §1
Klebsiella pneumoniae [5] = assay: Antimicrobial activity against beta lactamase KPC-producing Klebsiella pneumoniae isolates assessed as susceptible isolates by microdilution method
Outline: (§2)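 Broth microdilution in cation-adjusted Mueller-Hinton broth following CLSI criteria, using customized panels that included piperacillin-tazobactam. MICs were read as the endpoint, and susceptibility was categorized by CLSI criteria.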

Klebsiella pneumoniae [6] = assay: Antimicrobial activity against multidrug-resistant Klebsiella pneumoniae isolates assessed as resistance isolates by microdilution method; outline: as §1
Klebsiella pneumoniae [7] = assay: Antimicrobial activity against beta lactamase KPC-producing Klebsiella pneumoniae isolates by microdilution method in presence of beta-lactamase inhibitor Tazobactam
Outline: as §2, with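 “piperacillin-tazobactam. The 25 clinical KPC-producing K. pneumoniae isolates belong to a set of 102 multidrug-resistant strains.” for “piperacillin-tazobactam.”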

Klebsiella pneumoniae [8] = assay: Antimicrobial activity against multidrug-resistant Klebsiella pneumoniae isolates assessed as susceptible isolates by microdilution method in presence of beta-lactamase inhibitor Tazobactam; outline: as §1
Klebsiella pneumoniae [9] = assay: Antimicrobial activity against beta lactamase KPC-producing Klebsiella pneumoniae isolates assessed as susceptible isolates by microdilution method in presence of beta-lactamase inhibitor Tazobactam
Outline: as §2, with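 “piperacillin-tazobactam. The 25 clinical KPC-producing K. pneumoniae isolates belong to a set of 102 multidrug-resistant strains.” for “piperacillin-tazobactam.”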

Escherichia coli = assay: Antimicrobial activity against Escherichia coli ATCC 25922 by microdilution method
Klebsiella pneumoniae [10] = assay: Antimicrobial activity against Klebsiella pneumoniae ATCC 700603 by microdilution method
Pseudomonas aeruginosa = assay: Antimicrobial activity against Pseudomonas aeruginosa ATCC 27853 by microdilution method

NCC[C@H](O)C(=O)N[C@@H]1C[C@H](N)[C@@H](O[C@H]2O[C@H](CN)[C@@H](O)[C@H](O)[C@H]2O)[C@H](O)[C@H]1O[C@H]1O[C@H](CO)[C@@H](O)[C@H](N)[C@H]1O [AMIKACIN]
Activity (Klebsiella pneumoniae [1]): 0%
MIC50 (Klebsiella pneumoniae [2]): 32 µg/mL (≈ 54.6 µM)
MIC90 (Klebsiella pneumoniae [2]): 32 µg/mL (≈ 54.6 µM)
Activity (Klebsiella pneumoniae [3]): 78.4%
MIC50 (Klebsiella pneumoniae [4]): 2 µg/mL (≈ 3.42 µM)
MIC90 (Klebsiella pneumoniae [4]): 32 µg/mL (≈ 54.6 µM)
Activity (Klebsiella pneumoniae [5]): 48%
Activity (Klebsiella pneumoniae [6]): 4.9%

C[C@@H](O)[C@H]1C(=O)N2C(C(=O)O)=C(SCCNC=N)C[C@H]12 [IMIPENEM ANHYDROUS]
MIC50 (Klebsiella pneumoniae [2]): 8 µg/mL (≈ 26.7 µM)
MIC90 (Klebsiella pneumoniae [2]): > 16 µg/mL
Activity (Klebsiella pneumoniae [3]): 75.5%
MIC50 (Klebsiella pneumoniae [4]): 0.5 µg/mL (≈ 1.67 µM)
MIC90 (Klebsiella pneumoniae [4]): 8 µg/mL (≈ 26.7 µM)
Activity (Klebsiella pneumoniae [5]): 12%

CC(C)(O/N=C(\C(=O)N[C@@H]1C(=O)N2C(C(=O)[O-])=C(C[n+]3ccccc3)CS[C@H]12)c1csc(N)n1)C(=O)O [CEFTAZIDIME]
MIC50 (Klebsiella pneumoniae [2]): > 32 µg/mL
MIC90 (Klebsiella pneumoniae [2]): > 32 µg/mL
Activity (Klebsiella pneumoniae [3]): 9.8%
MIC50 (Klebsiella pneumoniae [4]): > 32 µg/mL
MIC90 (Klebsiella pneumoniae [4]): > 32 µg/mL
Activity (Klebsiella pneumoniae [5]): 0%

NC[C@@H]1O[C@H](O[C@H]2[C@@H](O)[C@H](O[C@@H]3[C@@H](O)[C@H](N)C[C@H](N)[C@H]3O[C@H]3O[C@H](CN)[C@@H](O)[C@H](O)[C@H]3N)O[C@@H]2CO)[C@H](N)[C@@H](O)[C@@H]1O [FRAMYCETIN]
MIC50 (Klebsiella pneumoniae [2]): 2 µg/mL (≈ 3.25 µM)
MIC90 (Klebsiella pneumoniae [2]): 32 µg/mL (≈ 52.1 µM)
MIC50 (Klebsiella pneumoniae [4]): 2 µg/mL (≈ 3.25 µM)
MIC90 (Klebsiella pneumoniae [4]): 32 µg/mL (≈ 52.1 µM)

CCN1CCN(C(=O)N[C@@H](C(=O)N[C@@H]2C(=O)N3[C@@H]2SC(C)(C)[C@@H]3C(=O)O)c2ccccc2)C(=O)C1=O [PIPERACILLIN]
MIC50 (Klebsiella pneumoniae [7]): > 64 µg/mL
MIC90 (Klebsiella pneumoniae [7]): > 64 µg/mL
Activity (Klebsiella pneumoniae [8]): 38.2%
Activity (Klebsiella pneumoniae [9]): 0%

CN(C)c1cc(NC(=O)CNC(C)(C)C)c(O)c2c1C[C@H]1C[C@H]3[C@H](N(C)C)C(O)=C(C(N)=O)C(=O)[C@@]3(O)C(O)=C1C2=O [TIGECYCLINE]
MIC50 (Klebsiella pneumoniae [2]): 1 µg/mL (≈ 1.71 µM)
MIC90 (Klebsiella pneumoniae [2]): 2 µg/mL (≈ 3.41 µM)
Activity (Klebsiella pneumoniae [3]): 90.2%
MIC50 (Klebsiella pneumoniae [4]): 1 µg/mL (≈ 1.71 µM)
MIC90 (Klebsiella pneumoniae [4]): 2 µg/mL (≈ 3.41 µM)
Activity (Klebsiella pneumoniae [5]): 96%

GENTAMICIN
Activity (Klebsiella pneumoniae [1]): 12%
MIC50 (Klebsiella pneumoniae [2]): 8 µg/mL
MIC90 (Klebsiella pneumoniae [2]): 16 µg/mL
Activity (Klebsiella pneumoniae [3]): 25.5%
MIC50 (Klebsiella pneumoniae [4]): 8 µg/mL
MIC90 (Klebsiella pneumoniae [4]): > 64 µg/mL
Activity (Klebsiella pneumoniae [5]): 44%
Activity (Klebsiella pneumoniae [6]): 39.2%

CN[C@@H]1[C@@H](O)[C@@H](O[C@@H]2[C@@H](O)[C@H](O[C@H]3OC(CNCCO)=CC[C@H]3N)[C@@H](N)C[C@H]2NC(=O)[C@@H](O)CCN)OC[C@]1(C)O [PLAZOMICIN]
MIC50 (Klebsiella pneumoniae [2]): 0.5 µg/mL (≈ 0.844 µM)
MIC90 (Klebsiella pneumoniae [2]): 1 µg/mL (≈ 1.69 µM)
MIC (Escherichia coli): 0.5 µg/mL (≈ 0.844 µM)
MIC (Klebsiella pneumoniae [10]): 0.25 µg/mL (≈ 0.422 µM)
MIC50 (Klebsiella pneumoniae [4]): 0.5 µg/mL (≈ 0.844 µM)
MIC90 (Klebsiella pneumoniae [4]): 1 µg/mL (≈ 1.69 µM)
MIC (Pseudomonas aeruginosa): 4 µg/mL (≈ 6.75 µM)

NC[C@H]1O[C@H](O[C@H]2[C@H](O)[C@@H](O[C@H]3O[C@H](CO)[C@@H](O)[C@H](N)[C@H]3O)[C@H](N)C[C@@H]2N)[C@H](N)C[C@@H]1O [TOBRAMYCIN]
Activity (Klebsiella pneumoniae [1]): 92%
MIC50 (Klebsiella pneumoniae [2]): 32 µg/mL (≈ 68.4 µM)
MIC90 (Klebsiella pneumoniae [2]): ≥ 64 µg/mL
Activity (Klebsiella pneumoniae [3]): 10.8%
MIC50 (Klebsiella pneumoniae [4]): 32 µg/mL (≈ 68.4 µM)
Activity (Klebsiella pneumoniae [5]): 8%
Activity (Klebsiella pneumoniae [6]): 76.5%

NCC[C@H](O)C(=O)N[C@@H]1C[C@H](N)[C@@H](O[C@H]2O[C@H](CN)CC[C@H]2N)[C@H](O)[C@H]1O[C@H]1O[C@H](CO)[C@@H](O)[C@H](N)[C@H]1O [ARBEKACIN]
MIC50 (Klebsiella pneumoniae [2]): 8 µg/mL (≈ 14.5 µM)
MIC90 (Klebsiella pneumoniae [2]): 16 µg/mL (≈ 29 µM)
MIC50 (Klebsiella pneumoniae [4]): 4 µg/mL (≈ 7.24 µM)
MIC90 (Klebsiella pneumoniae [4]): 16 µg/mL (≈ 29 µM)
